Laboratory results taken from ChEMBL document CHEMBL1132304, “Characterization of "mini-nucleotides" as P2X receptor agonists in rat cardiomyocyte cultures. An integrated synthetic, biochemical, and theoretical study” (1999).
Activity calls are given as the source filed them. The rule behind the calls is not given here.

Assays:
[1] = organism: Rattus norvegicus; assay: In vitro effect on intracellular ca++ elevation was determined in comparison to the ATP at 10 uM on rat cardiomyocytes; Not active; format: functional
Method in brief: (§1)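 Cultured neonatal rat cardiomyocytes (3-5 days in vitro) on coverglasses were loaded with indo-1, and [Ca²⁺]i was estimated by the 405/495 nm emission ratio method under UV epifluorescence. Ligand was added at 100 µM, with ATP 10 µM as reference. The read-out was [Ca²⁺]i elevation in nM above the 100 nM basal level, from 2-3 experiments.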

[2] = organism: Rattus norvegicus; assay: In vitro effect on intracellular ca++ elevation was determined in comparison to the ATP at 10 uM on rat cardiomyocytes; Ca++ elevation; format: functional; method in brief: as §1
[3] = organism: Rattus norvegicus; assay: Compound was evaluated 1 min after drug application on rat cardiomyocytes; format: functional; parameters: concentration or dose not given beside the values
Method in brief: (§2)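 Neonatal rat cardiomyocyte cultures (3-5 days in vitro, spontaneously contracting monolayers on collagen/gelatin-coated coverglasses) exposed to ligand at 100 µM. Contraction rate was recorded by video motion detector under phase-contrast microscopy at 37 °C in 95% air/5% CO₂, 1 min after drug application. The read-out was % reduction of heart rate from representative experiments.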

[4] = organism: Rattus norvegicus; assay: Inhibition of Ca++ elevation was determined in CPX treated cardiac cells in rat; No inhibition; format: functional, cell-based
[5] = organism: Rattus norvegicus; assay: Inhibition of Ca++ elevation was determined in PPADS treated cardiac cells in rat; format: functional
Method in brief: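 Neonatal rat cardiomyocyte cultures. Cells were incubated 5 min with 100 µM PPADS (P2-R antagonist) before the agonist was added at 100 µM (ATP at 10 µM). Intracellular Ca²⁺ was measured by the indo-1 405/495 nm emission ratio (Grynkiewicz ratio method). Scored as complete inhibition (+), no inhibition (−), or partial.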

[6] = organism: Rattus norvegicus; assay: Inhibition of Ca++ elevation was determined in PPADS treated cardiac cells in rat; Complete inhibition; format: functional, cell-based
[7] = organism: Rattus norvegicus; assay: Compound was evaluated 1 min after drug application on rat cardiomyocytes; Not active; format: functional; method in brief: as §2
[8] = organism: Rattus norvegicus; assay: In vitro effect on intracellular ca++ elevation was determined in comparison to the ATP at 10 uM on rat cardiomyocytes; Ca++ elevation; Not avtive; format: functional; method in brief: as §1
[9] = organism: Rattus norvegicus; assay: In vitro effect on intracellular ca++ elevation in comparison to the ATP at 10 uM on rat cardiomyocytes.; format: functional; method in brief: as §1
[10] = organism: Rattus norvegicus; assay: In vitro effect on intracellular ca++ elevation was determined in comparison to the ATP at 10 uM on rat cardiomyocytes; Ca++ elevation; Not active; format: functional; method in brief: as §1
[11] = organism: Rattus norvegicus; assay: Inhibition of Ca++ elevation was determined in PPADS treated cardiac cells in rat; No inhibition; format: functional, cell-based
[12] = organism: Rattus norvegicus; assay: Inhibition of Ca++ elevation was determined in CPX treated cardiac cells in rat; Complete inhibition; format: functional, cell-based
[13] = organism: Rattus norvegicus; assay: Inhibition of Ca++ elevation was determined in CPX treated cardiac cells in rat; Complete inhibition; Complete inhibition; format: functional, cell-based

Row | SMILES | Ca2+ elevation [2] | Reduction of heart rate [3] | inhibition [6] | also measured
1 | CCOc1nc2c(c(=O)n(C)c(=O)n2C)n1CCOP(=O)(O)O | – | – | – | Ca2+ elevation [1]: inactive
2 | Cn1c(=O)c2c(nc(Br)n2CCOP(=O)(O)O)n(C)c1=O | 54 nM | 17% | – | –
3 | Cn1c(=O)c2c(nc(Cl)n2CCOP(=O)(O)O)n(C)c1=O | 49 nM | 95% | – | inhibition [4]: inactive
4 | Cn1c(=O)c2c(nc(Sc3ccccc3)n2CCOP(=O)(O)OP(=O)(O)OP(=O)(O)O)n(C)c1=O | – | – | – | Ca2+ elevation [1]: inactive
5 | Cn1c(Sc2ccccc2)nc2c1c(=O)n(CCOP(=O)(O)O)c(=O)n2C | – | – | – | Ca2+ elevation [1]: inactive
6 | Nc1ncnc2c1ncn2[C@@H]1O[C@H](COP(=O)(O)OP(=O)(O)OP(=O)(O)O)[C@@H](O)[C@H]1O [ADENOSINE TRIPHOSPHATE] | – | – | – | inhibition [4]: inactive; Inhibition [5]: 60%
7 | Cn1c(Br)nc2c1c(=O)n(CCOP(=O)(O)O)c(=O)n2C | 80 nM | – | Total inhibition | inhibition [4]: inactive; NA [7]: inactive
8 | CCOc1nc2c(c(=O)n(C)c(=O)n2C)n1CCOP(=O)(O)OP(=O)(O)OP(=O)(O)O | – | – | – | Ca2+ elevation [8]: inactive
9 | Cn1c(=O)c2c(ncn2CCOP(=O)(O)OP(=O)(O)OP(=O)(O)O)n(C)c1=O | – | 64% | Total inhibition | inhibition [4]: inactive; Ca2+ elevation [9]: 87 nM
10 | Cn1cnc2c1c(=O)n(CCCOP(=O)(O)OP(=O)(O)OP(=O)(O)O)c(=O)n2C.N.N.N.N | 60 nM | – | – | –
11 | Cn1c(=O)c2c(ncn2CCCOP(=O)(O)O)n(C)c1=O | – | – | – | Ca2+ elevation [8]: inactive
12 | Cn1c(=O)c2c(ncn2CCCOP(=O)(O)OP(=O)(O)OP(=O)(O)O)n(C)c1=O | – | – | – | Ca2+ elevation [10]: inactive
13 | Cn1c(Br)nc2c1c(=O)n(CCOP(=O)(O)OP(=O)(O)OP(=O)(O)O)c(=O)n2C | 94 nM | 50% | Total inhibition | –
14 | Cn1cnc2c1c(=O)n(CCCOP(=O)(O)O)c(=O)n2C | – | – | – | Ca2+ elevation [8]: inactive
15 | Cn1c(=O)c2c(nc(Cl)n2CCOP(=O)(O)OP(=O)(O)OP(=O)(O)O)n(C)c1=O | 29 nM | 28% | Total inhibition | inhibition [4]: inactive
16 | Cn1cnc2c1c(=O)n(CCOP(=O)(O)OP(=O)(O)OP(=O)(O)O)c(=O)n2C.N.N.N.N | 54 nM | 3% | – | inhibition [11]: inactive; inhibition [12]: Total inhibition
17 | Cn1c(=O)c2c(ncn2CCOP(=O)(O)O)n(C)c1=O | 80 nM | 16% | Total inhibition | inhibition [12]: Total inhibition
18 | Cn1c(=O)c2c(nc(Sc3ccccc3)n2CCOP(=O)(O)O)n(C)c1=O | – | – | – | Ca2+ elevation [1]: inactive
19 | Cn1c(=O)c2c(nc(Br)n2CCOP(=O)(O)OP(=O)(O)OP(=O)(O)O)n(C)c1=O | 37 nM | 32% | – | –
20 | Cn1cnc2c1c(=O)n(CCOP(=O)(O)O)c(=O)n2C.N.N | 61 nM | 10% | Total inhibition | inhibition [13]: Total inhibition
